Assay results of several laboratories.
Each line is one published result; the experiments were not run side by side.
Cell line: MCF7
Read-out: cell growth or viability

The IC50 of `Cc1nc(Nc2ccc3c(c2)/C(=C/c2ccccc2)C(=O)N3C)c2ccccc2n1` is reported as 28.8 µM (MTT).
`O=C(CCn1c(=O)ccc2ccccc21)N1CCOCC1` has an IC50 of 9.77 µM (MTT; 48 h).
The IC50 of `Cc1ccc(-c2cc(-c3ccc(Cl)cc3)c3c(=O)n(C)c(=O)n(C)c3n2)cc1` is reported as 7.49 µM (MTT; 48 h).
For `O=C(C=Cc1ccc(O)c(O)c1)OCc1ccccc1`, the IC50 was 85.2 µM (MTT).
The IC50 of `Cc1nc(N(C)c2ccc3c(c2)/C(=C/c2ccccc2Cl)C(=O)N3C)c2ccccc2n1` is reported as 10.8 µM (MTT).
`COc1ccc(-c2cc(-c3ccc(OC)cc3)c3c(=O)[nH]c(=O)[nH]c3n2)cc1` has an IC50 of 8.38 µM (MTT; 48 h).
`CC(C)NCC(COc1cccc2ccccc12)OC(=O)C=Cc1ccc(O)c(O)c1` (centres unmarked) gave an IC50 of 5.37 µM (MTT).
`Cc1nc2ccc(CN(C)c3ccc(C(=O)N[C@@H](CCC(=O)O)C(=O)O)s3)cc2c(=O)[nH]1` has an IC50 of 1.98 µM (MTT; 48 h).
With `O=C(C=Cc1ccccc1)Nc1cc(-c2ccnc(N3CCC(O)CC3)c2)ccn1` the IC50 was 2.51 µM (MTT; 72 h).
With `CN(Cc1cnc2nc(N)nc(N)c2n1)c1ccc(C(=O)N[C@@H](CCC(=O)O)C(=O)O)cc1` the IC50 was 19 µM (MTT).
`Cc1nc(Nc2ccc3c(c2)/C(=C/c2ccccc2Cl)C(=O)N3)c2ccccc2n1` has an IC50 of 6.45 µM (MTT).
For `COc1ccc(-c2cc(-c3c(OC)cccc3OC)c3c(=O)n(C)c(=O)n(C)c3n2)cc1`, the IC50 was 11.3 µM (MTT; 48 h).
The IC50 of `Cc1nc(NC(=O)N2CCC[C@H]2C(N)=O)sc1-c1ccnc(C(C)(C)C(F)(F)F)c1` is reported as 1.89 µM (MTT).
For `COc1cc2c3c(n(CCCNCCO)c(=O)c2cc1OC)-c1nc2c(cc1C3=O)OCO2`, the IC50 was 0.369 µM (72 h).
The IC50 of `COc1ccc(-c2cc(-c3ccccc3Cl)c3c(=O)[nH]c(=O)[nH]c3n2)cc1` is reported as 17.5 µM (MTT; 48 h).
With `COc1cc2ncnc(N(C)c3ccc4c(c3)/C(=C/c3cccc(Cl)c3)C(=O)N4C)c2cc1OC` the IC50 was 6.53 µM (MTT).
`O=c1nc(-c2ccc(Nc3nnc(-c4ccc(Cl)cc4)c4ccccc34)cc2)cc(-c2ccccc2)[nH]1` gave an IC50 of 0.16 µM (MTT; 72 h).
For `Cc1nc(Nc2ccc3c(c2)/C(=C/c2ccccc2)C(=O)N3Cc2ccccc2)c2ccccc2n1`, the IC50 was 11.6 µM (MTT).
`COc1ccc(-c2cc(-c3c(OC)cccc3OC)c3c(=O)[nH]c(=O)[nH]c3n2)cc1` gave an IC50 of 32.3 µM (MTT; 48 h).
`CCNCCCn1c2c(c3cc(OC)c(OC)cc3c1=O)C(=O)c1cc3c(nc1-2)OCO3` has an IC50 of 0.262 µM (72 h).
